Results as given in PubChem BioAssay AID1885 (Broad Institute, 2009).
Out of some 300,000 compounds screened, about 4,400 (1.5%) were called active.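 How the source made its calls: active means mean inhibition across valid replicates above about 55% (limit read from the data); inconclusive means mean below that limit but half or more replicates reach it; inactive means mean below it, under half of replicates reach it.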 Only a selection was taken, and actives are over-represented in it overall.

Experiment: inhibitors of intracellular T. cruzi growth, primary screen, luminescence, NIH3T3 host cells (AID 1885);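 further: signal also drops with host cell toxicity which is not excluded here; 0% = plate median of DMSO wells and 100% = zero luminescence signal; higher percent means less beta-gal luminescence so fewer parasites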
Conditions: T. cruzi beta-gal in NIH3T3, luminescence, 90 h; hits give high values; concentration not given here
Outline: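 System: mouse NIH/3T3 fibroblasts infected with β-gal-expressing T. cruzi Tulahuen C4 / Input: NIH/3T3 cells, 5,000 per well / Buffer or medium: Low-serum DMEM with 2% FBS / Probe or stimulus: 5000 reporter trypomastigotes per well / Schedule: ≥90 h infection period, 3 h prior cell attachment / Measured by: GalScreen luminescence, 60 min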
In the case of `Cc1nn(C)cc1/C=N/NC(=O)c1sc2ccccc2c1Cl`, the inhibition is reported as -4.55% (inactive). For `COc1ccc(-c2cc(C(F)(F)F)nc(S(C)(=O)=O)n2)cc1OC`, the inhibition was 60.3% (active). For `O=S(=O)(NCCS(=O)(=O)N1CCN(c2ccccc2)CC1)c1ccc(F)cc1`, the inhibition was -2.33% (inactive). In the case of `Cc1c(NC(=O)CSc2nnnn2-c2ccc(C(=O)O)cc2)c(=O)n(-c2ccccc2)n1C`, the inhibition is reported as -12.6% (inactive). For `CCOc1ccc(C(=O)NCC(=O)N2CCCCCCC2)cc1OCC`, the inhibition was 17.5% (inactive). With `Fc1ccc2c(c1)C(c1cccnc1)=NNC(c1cccs1)=N2` the inhibition was -7.53% (inactive). For `CCc1ccc(Oc2nc([N+](=O)[O-])nn2C)cc1`, the inhibition was 66.5% (active). For `Cc1csc(NC(=O)C2=COCCO2)n1`, the inhibition was -7.78% (inactive). In the case of `O=C(Nc1ccc(C(=O)O)cc1)/C(=C\c1ccccc1)NC(=O)c1ccc(Br)cc1`, the inhibition is reported as -8.09% (inactive). With `COc1c(C(=O)N2CCCC2)ccc2ccccc12` the inhibition was -11.3% (inactive). For `CN(C)c1nc(Nc2ccc(Cl)c(Cl)c2)nc(N(C)C)n1`, the inhibition was 9.61% (inactive). With `CCOc1cc(NC(=O)c2ccccc2C(=O)O)c(OCC)cc1NC(=O)c1ccccc1F` the inhibition was 60.5% (active). With `CCOc1ccc(NC(=O)COc2ccc(C(=O)N3CCC(C(N)=O)CC3)cc2OC)cc1` the inhibition was -10.5% (inactive). In the case of `CC(C(=O)NCC1CCCCC1)N(C)Cc1cccc(Cl)c1` (configuration not stated), the inhibition is reported as 10.6% (inactive). With `CCOc1ccc(OCc2cccc(C(=O)N(CC)CC)c2)cc1` the inhibition was 14.3% (inactive). For `COc1ccc(NC(=O)CSc2nnc(Cc3ccccc3)c(=O)n2N)cc1`, the inhibition was -3.84% (inactive). For `CCOC(=O)c1sc(=NC(=O)c2ccc(Br)cc2)n(C)c1C`, the inhibition was -5.34% (inactive). For `COc1ccc(CNC(=O)CCCn2nc(C)c([N+](=O)[O-])c2C)cc1`, the inhibition was -2.92% (inactive). For `COc1cc(OC)c(C(=O)OC(C)C(=O)Nc2cc(C(F)(F)F)ccc2Cl)cc1OC` (configuration not stated), the inhibition was 18.6% (inactive). In the case of `CCN(CC)CCN(C(=O)c1ccc(N2C(=O)CCC2=O)cc1)c1nc2cc3c(cc2s1)OCO3`, the inhibition is reported as 40.8% (inactive). With `COc1ccccc1NS(=O)(=O)c1ccc(C(=O)N2CCN(c3ccccc3O)CC2)cc1` the inhibition was 0.881% (inactive). In the case of `O=C(COc1ccc(Cl)cc1)NCCS(=O)(=O)N1CCN(c2ccc(F)cc2)CC1`, the inhibition is reported as 11.2% (inactive).
